Most compounds without a hit are left out; they make up all but 3.7% or so of the library.
MPTP inh – mitochondrial permeability transition pore inhibitors, primary screen, biochemical, isolated mouse mitochondria, absorbance. Ca2+ swelling absorbance, 30 min. 360,000 tested, 1.4% active. inhibition, % at 10 µM. AID 602449, 2012;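 active = inhibition of 50% or more, scaled per plate between neutral and stimulator controls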;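 also: 0% = DMSO wells given calcium and 100% = 1 mM EGTA wells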
proCasp7 act – procaspase-7 activators, primary screen, counter-screen for procaspase-3 activator project, biochemical, absorbance, HTS, human. Caspase-7 (Homo sapiens), P55210. recombinant procaspase-7, Ac-DEVD-pNA absorbance 405 nm; D23A/D198A/D206A triple mutant, cannot self-cleave; scale: DMSO 0, 5 µM enzyme 100. activation, % at 8.5 µM. 330,000 tested, 0.093% active. AID 463210, 2010;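 active = percent activation above the screen-wide mean plus 3 SD, cut at about 25% in these data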
Target sequence (P55210 whole entry D23A/D198A/D206A): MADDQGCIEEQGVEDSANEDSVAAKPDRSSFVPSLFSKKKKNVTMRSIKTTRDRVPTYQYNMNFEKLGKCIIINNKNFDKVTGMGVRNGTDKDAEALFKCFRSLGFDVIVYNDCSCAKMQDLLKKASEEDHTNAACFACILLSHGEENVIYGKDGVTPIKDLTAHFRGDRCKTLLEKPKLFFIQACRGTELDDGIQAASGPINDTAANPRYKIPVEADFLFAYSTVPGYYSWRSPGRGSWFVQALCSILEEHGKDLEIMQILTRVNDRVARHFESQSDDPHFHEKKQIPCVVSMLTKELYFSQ
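Detection: p-Nitroaniline absorbance at 405 nm, read at 0 and 120 min; system: Uncleavable procaspase-7 mutant enzyme; evaluation: % activation from two-timepoint absorbance difference, scaled to controls; times: 1 h enzyme–compound preincubation and 2 h substrate reaction, both 25 °C; buffer or medium: Zinc-free HEPES pH 7.4 with 300 mM NaCl, 0.01% Triton X-100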
aDG glyco up – activators of alpha-DG glycosylation, primary screen, uHTS, Pro5-aDG cells, AlphaScreen; AID 624168, 2012; alpha-DG glycosylation AlphaScreen (IIH6); 0% Pro5, 100% B10-LARGE cell signal; activation, % at 10 µM; 360,000 tested, 0.22% active;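 active = activation of at least 8% versus controls, or a plate z-score of at least 8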;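 also: Pro5 are CHO cells carrying HIG-tagged alpha-DG that lacks glycosylation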
NR3A LBD binder – binders of NR3A ligand-binding domain, primary screen, biophysical, differential scanning fluorimetry, uHTS | Glutamate receptor ionotropic, NMDA 3A (GRIN3A) ligand-binding domain | NR3A LBD differential scanning fluorimetry, Tm shift; 0% = protein alone, 100% = glycine-bound protein | Tm shift relative to glycine control, % at 25 µM | 340,000 tested, 2.5% active | AID 1259313, 2017;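 active = melting temperature shift of at least 10% of the positive control shift, at one fixed dose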
proCasp3 act – activators of human procaspase-3 D3A mutant, primary screen, biochemical, absorbance, PC-3 D3A mutant, single concentration | Caspase-3 (Homo sapiens), P42574 | recombinant procaspase-3 D3A, Ac-DEVD-pNA absorbance 405 nm | activation, % at 8.5 µM | 330,000 tested, 0.11% active;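 active = activation above the mean of all tested compounds plus 3 SD, cut at about 21% in these data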;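 also: 0% = DMSO alone and 100% = DMSO wells spiked with extra 5 µM PC-3 D3A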
Target sequence (P42574 whole entry D9A/D28A/D175A): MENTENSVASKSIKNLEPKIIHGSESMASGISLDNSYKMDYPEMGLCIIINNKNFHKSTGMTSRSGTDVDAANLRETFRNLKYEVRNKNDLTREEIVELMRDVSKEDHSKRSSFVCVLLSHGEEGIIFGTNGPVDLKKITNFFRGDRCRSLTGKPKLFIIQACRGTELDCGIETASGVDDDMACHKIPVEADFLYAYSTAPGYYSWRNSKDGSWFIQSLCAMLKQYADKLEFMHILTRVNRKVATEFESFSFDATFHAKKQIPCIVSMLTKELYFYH
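Assay system – Procaspase-3 D3A mutant, all three cleavage aspartates alanine · Controls – DMSO-only low control, 5 µM PC-3 D3A high control · Schedule – 1 h compound preincubation, 2 h substrate hydrolysis at 25 °C · Signal – 405 nm absorbance of p-nitroaniline, reads at 0 and 120 min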
Starred values were filed as active, the others as inactive; ! = a repeat was not active.

Screening CCOc1ccc(NC(=O)COC(=O)CCCc2c[nH]c3ccccc23)cc1 returned MPTP inh -2, proCasp7 act 7, aDG glyco up 0, NR3A LBD binder 28* and proCasp3 act 4.
For Nc1nn2c(C(F)(F)F)cc(=O)[nH]c2c1N=Nc1cccc(F)c1 the results were MPTP inh 1, proCasp7 act -1, aDG glyco up 0, NR3A LBD binder 21* and proCasp3 act -8.
For CCOC(=O)c1ccc(-c2ccc(/C=N/NC(=O)CN(c3ccccc3Br)S(C)(=O)=O)o2)cc1 the results were MPTP inh 1, proCasp7 act 5, aDG glyco up 1, NR3A LBD binder 12* and proCasp3 act 2.
O=C(Nc1ccc(-c2nc3cccnc3s2)cc1)c1cccnc1Cl was read as MPTP inh 2, proCasp7 act 3, aDG glyco up 0, NR3A LBD binder 1 and proCasp3 act 3.
Screening CCc1c(C)sc(NC(=S)N2CCN(C(=O)C3CCCO3)CC2)c1C(=O)OC (stereo unspecified) returned MPTP inh 0, aDG glyco up 0 and NR3A LBD binder 0.
CSc1nc(-c2cccs2)c(C#N)c(=O)[nH]1 was read as MPTP inh 5, proCasp7 act 0, aDG glyco up 0, NR3A LBD binder 5 and proCasp3 act -21.
Screening CN1CCN(C(=S)c2ccc(Cl)cc2)CC1 returned MPTP inh 2, proCasp7 act 4, aDG glyco up 0, NR3A LBD binder 10* and proCasp3 act 2.
`O=C(CSc1nnc(-c2cccs2)o1)c1cccs1` gave MPTP inh -1, proCasp7 act 4, aDG glyco up 0, NR3A LBD binder 1 and proCasp3 act -2.
`Cc1nnc(-c2cccc(Br)c2)c2cn(-c3ccccc3Cl)nc12` gave MPTP inh 12, proCasp7 act 7, aDG glyco up 0, NR3A LBD binder 2 and proCasp3 act 10.
`O=C(Nc1ccc(Cl)c(S(=O)(=O)Nc2ccccc2Cl)c1)c1cccs1` gave MPTP inh 12, proCasp7 act 2, aDG glyco up 0, NR3A LBD binder 31* and proCasp3 act -1.
`COc1cc2c(cc1OC)C(C)N(C(=O)c1cc3c(s1)-c1c(C)cccc1OC3)CC2` (stereo unspecified) gave MPTP inh 0, proCasp7 act 22, aDG glyco up 0, NR3A LBD binder 0 and proCasp3 act 9.
Screening N#Cc1ccccc1NC(=O)CN(Cc1ccccc1)Cc1ccccc1 returned MPTP inh 0, proCasp7 act -4, aDG glyco up 0, NR3A LBD binder 16* and proCasp3 act 4.
CCCCCCn1cc(CN2CC(N(C)CCC)CS2(=O)=O)nn1 (stereo unspecified) was read as MPTP inh -1 and aDG glyco up 0.
c1ccc(-c2nc3cc4ccccc4cc3[nH]2)nc1 was read as MPTP inh -2, proCasp7 act 3, aDG glyco up 0, NR3A LBD binder -20 and proCasp3 act 2.
`N#Cc1c(NC(=O)CSc2ncn[nH]2)sc2c1CCCC2` gave MPTP inh 6, proCasp7 act 7, aDG glyco up 0, NR3A LBD binder -1 and proCasp3 act -4.
`COc1ccc(Nc2nc(-c3ccccc3)nc3ccccc23)cc1` gave MPTP inh 1, proCasp7 act -2, aDG glyco up 0, NR3A LBD binder 34* and proCasp3 act -3.
For COc1ccc2[nH]c(=O)c(-c3nnn(-c4ccc(Cl)c(Cl)c4)n3)cc2c1 the results were proCasp7 act -10 and proCasp3 act -11.
Screening c1ccc(Cn2ccnc2SCc2nnc(-c3ccccc3)o2)cc1 returned MPTP inh -1, proCasp7 act -4, aDG glyco up 0, NR3A LBD binder 11* and proCasp3 act 6.
COCCNC(=O)CN(c1ccc(C)cc1)S(=O)(=O)c1ccccc1 was read as MPTP inh 0, proCasp7 act -5, aDG glyco up 2, NR3A LBD binder -7 and proCasp3 act 10.
For Cc1cc(O)c(C(C)C)cc1N=Cc1ccccc1[N+](=O)[O-] the results were MPTP inh 1, aDG glyco up 1 and NR3A LBD binder -22.
`Oc1ccc(-c2cnc3ccccc3n2)cc1` gave MPTP inh 0, proCasp7 act 0, aDG glyco up 0, NR3A LBD binder 37* and proCasp3 act 7.
Screening Cc1ccc(C(=O)CCC(=O)N2CCN(c3ccccc3O)CC2)cc1 returned MPTP inh 0, proCasp7 act 3, aDG glyco up 0, NR3A LBD binder 19* and proCasp3 act -3.
Cc1ccccc1-c1nc(-c2ccc(NC(=O)c3cccs3)cc2)no1 was read as MPTP inh 7, proCasp7 act -1, aDG glyco up 0, NR3A LBD binder 42* and proCasp3 act 4.
Screening Cc1nc(N)sc1C(=O)N/N=C/c1ccccc1[N+](=O)[O-] returned MPTP inh -1, proCasp7 act 0, aDG glyco up 0 and proCasp3 act 11.
O=C(NC(Cc1c[nH]c2ccccc12)C(=O)N/N=C/c1cccc2ccccc12)c1cccs1 (stereo unspecified) was read as MPTP inh 1, proCasp7 act -8, aDG glyco up 0, NR3A LBD binder 19* and proCasp3 act 6.
Screening COc1ccc([N+](=O)[O-])cc1NC(=O)CC1SC(=Nc2cccc(C)c2C)N(/N=C/c2cccc(OC)c2OC)C1=O (stereo unspecified) returned MPTP inh 2, proCasp7 act 5, aDG glyco up -1, NR3A LBD binder 21*! and proCasp3 act -8.
`COc1ccc(C(=O)Oc2cccc(/C=N/NC(N)=S)c2)cc1` gave MPTP inh 0, proCasp7 act -3, aDG glyco up 1, NR3A LBD binder -1 and proCasp3 act -4.
O=C1CC(N(CCc2ccccc2)C(=S)Nc2ccccc2)C(=O)N1c1ccc(F)cc1 (stereo unspecified) was read as MPTP inh 4, proCasp7 act -8, aDG glyco up 0, NR3A LBD binder 27* and proCasp3 act -3.
`Fc1ccc(Nc2ccc(-c3ccc(F)cc3)nn2)cc1` gave MPTP inh 1, proCasp7 act 5, aDG glyco up 0, NR3A LBD binder 26* and proCasp3 act -5.
`COc1cc(/C=N/NC(=O)Cc2csc(N3CCOCC3)n2)cc(OC)c1O` gave MPTP inh 1, proCasp7 act 0, aDG glyco up 0, NR3A LBD binder 15* and proCasp3 act 8.

Screens deposited in PubChem by several laboratories.
